{
  "source": "ChEMBL document CHEMBL1156931",
  "about": "“Discovery of novel fibroblast growth factor receptor 1 kinase inhibitors by structure-based virtual screening” (J Med Chem, 2010)",
  "data": [
    {"target": "Fibroblast growth factor receptor 1 (Homo sapiens, UniProt P11362)", "sequence (P11362 whole entry)": "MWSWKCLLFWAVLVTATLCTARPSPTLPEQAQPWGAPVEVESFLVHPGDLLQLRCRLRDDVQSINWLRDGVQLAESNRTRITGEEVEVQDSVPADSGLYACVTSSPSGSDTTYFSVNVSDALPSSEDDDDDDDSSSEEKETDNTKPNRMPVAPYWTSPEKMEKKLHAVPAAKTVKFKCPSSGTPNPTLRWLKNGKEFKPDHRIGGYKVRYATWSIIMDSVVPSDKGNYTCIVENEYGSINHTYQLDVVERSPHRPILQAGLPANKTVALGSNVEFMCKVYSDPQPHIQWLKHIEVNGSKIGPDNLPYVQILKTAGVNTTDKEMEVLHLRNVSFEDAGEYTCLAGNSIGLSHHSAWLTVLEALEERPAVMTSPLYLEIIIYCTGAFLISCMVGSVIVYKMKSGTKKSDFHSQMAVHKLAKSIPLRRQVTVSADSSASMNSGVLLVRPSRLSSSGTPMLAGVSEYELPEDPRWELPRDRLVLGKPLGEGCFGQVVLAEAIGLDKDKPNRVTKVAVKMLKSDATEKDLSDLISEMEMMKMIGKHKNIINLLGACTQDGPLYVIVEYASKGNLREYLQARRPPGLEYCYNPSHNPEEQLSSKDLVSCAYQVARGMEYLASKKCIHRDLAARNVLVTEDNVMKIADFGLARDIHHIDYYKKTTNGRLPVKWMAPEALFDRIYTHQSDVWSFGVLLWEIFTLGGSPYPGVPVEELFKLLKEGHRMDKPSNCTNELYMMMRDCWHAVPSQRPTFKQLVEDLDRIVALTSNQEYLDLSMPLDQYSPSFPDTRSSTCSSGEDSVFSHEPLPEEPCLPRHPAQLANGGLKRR", "assay": "(§1) Inhibition of FGFR1", "conditions": "not given; call rule not given here", "values": [
      {"compound": "CCOC(=O)CNc1ccccc1-c1nc2ccccc2[nH]c1=O", "IC50": "Not Active"},
      {"compound": "CC(CCc1ccccc1)NC(=O)COC(=O)CC1Sc2ccccc2NC1=O", "note": "(stereo not given)", "IC50": "Not Active"},
      {"compound": "CCc1ccc(OCCCOc2ccc(/C=C3\\SC(=O)NC3=O)cc2)cc1", "IC50": "Not Active"},
      {"compound": "O=c1[nH]c2ccc(NCc3cccc(OCc4ccccc4)c3)cc2[nH]1", "IC50": "Not Active"},
      {"compound": "COc1ccc(-c2nc(NC(C)=O)c3c(=O)oc4ccc(Cl)cc4c3n2)cc1", "IC50": "Not Active"},
      {"compound": "COc1cc(-c2nc(=O)c3c([nH]2)sc2cc(C(F)(F)F)ccc23)ccc1OCC(=O)O", "IC50": "Not Active"},
      {"compound": "COc1cc(/C=C2\\NC(=S)NC2=O)ccc1OCCCOc1cccc(C)c1", "IC50": "Not Active"},
      {"compound": "CC(=O)Nc1nc(-c2ccc(C(C)(C)C)cc2)nc2c1c(=O)oc1ccccc12", "IC50": "Not Active"},
      {"compound": "Cc1ccc(SCCNC(=O)COC(=O)Cc2n[nH]c(=O)c3ccccc23)cc1", "IC50": "Not Active"},
      {"compound": "COc1cc(/C=C2\\NC(=S)NC2=O)ccc1OCCCOc1ccccc1Cl", "IC50": "Not Active"},
      {"compound": "COc1ccc2cc(C3(C)NC(=O)N(Cc4ccc(F)cc4Cl)C3=O)ccc2c1", "note": "(stereo not given)", "IC50": "Not Active"},
      {"compound": "C=C1c2ccccc2NC(=O)N1c1cccc(Cl)c1", "IC50": "Not Active"},
      {"compound": "O=C(CSc1nc2c(c(=O)[nH]1)C1CCCCC1S2)NCc1ccco1", "note": "(stereo not given)", "IC50": "Not Active"},
      {"compound": "COc1ccc2cc(-c3nc4cccc(C)n4c3NC3CCCC3)c(=O)[nH]c2c1", "IC50": "Not Active"},
      {"compound": "O=C1C(Nc2ccccc2)=CC(c2cccc([N+](=O)[O-])c2)N1c1ccccc1", "note": "(stereo not given)", "IC50": "Not Active"},
      {"compound": "O=C(CC1NC(=O)c2ccccc21)NCc1ccco1", "note": "(stereo not given)", "IC50": "Not Active"},
      {"compound": "CC(C)C(=O)Nc1nc2c(c3c1c(=O)oc1ccccc13)CCCC2", "IC50": "Not Active"},
      {"compound": "C/C(=N\\CC1CCCO1)C1C(=O)NC(=O)N(c2ccc(C)cc2)C1=O", "note": "(stereo not given)", "IC50": "Not Active"},
      {"compound": "Cc1ccc(C2(C)NC(=O)N(Cc3ccc(F)cc3)C2=O)cc1", "note": "(stereo not given)", "IC50": "Not Active"},
      {"compound": "Cc1ccc2[nH]c(=O)c(-c3nc4ccc(Cl)cn4c3NCC3CCCO3)cc2c1", "note": "(stereo not given)", "IC50": "Not Active"},
      {"compound": "O=C(NCc1n[nH]c(=O)c2ccccc12)c1ccc(Br)o1", "IC50": "Not Active"},
      {"compound": "COc1cccc(-c2nc(=O)c3c4c(sc3[nH]2)CC(C)CC4)c1", "note": "(stereo not given)", "IC50": "Not Active"},
      {"compound": "COc1ccc(-c2nc(=O)c3c4c(sc3[nH]2)CC(C)CC4)cc1OC", "note": "(stereo not given)", "IC50": "Not Active"},
      {"compound": "COc1cc(/C=C2\\NC(=S)NC2=O)ccc1OCCCOc1cccc(Cl)c1", "IC50": "Not Active"},
      {"compound": "Cc1ccc2[nH]c(=O)c3cc(C(=O)N4CCN(c5ccccn5)CC4)sc3c2c1", "IC50": "Not Active"},
      {"compound": "CC(=O)Nc1nc(-c2ccc(Cl)c(Cl)c2)nc2c1c(=O)oc1ccccc12", "IC50": "Not Active"},
      {"compound": "COc1cc(/C=C2\\NC(=S)NC2=O)ccc1OCCCOc1cc(C)cc(C)c1", "IC50": "Not Active"},
      {"compound": "COc1cc(/C=C2\\NC(=S)NC2=O)ccc1OCCCOc1ccc(Cl)cc1", "IC50": "Not Active"},
      {"compound": "COc1cc(C2C=C(Nc3ccccc3)C(=O)N2c2ccccc2)ccc1O", "note": "(stereo not given)", "IC50": "Not Active"}
    ]},
    {"target": "Fibroblast growth factor receptor 1 (Homo sapiens, UniProt P11362)", "assay": "as §1", "conditions": "read-out: IC50", "units": {"IC50": "µM"}, "values": [
      {"compound": "COc1cc(-c2nc3sc4c(c3c(=O)[nH]2)CCC(C)C4)ccc1OCC(=O)O", "note": "(stereo not given)", "IC50": 50},
      {"compound": "CCc1ccc2c(c1)sc1[nH]c(-c3ccc(OCC(=O)O)c(OC)c3)nc(=O)c12", "IC50": 5.5},
      {"compound": "COc1cc(/C=C2\\SC(=N)NC2=O)ccc1OCCCOc1cc(C)cc(C)c1", "IC50": 23},
      {"compound": "COCc1cc(/C=C2\\NC(=S)NC2=O)ccc1OCCCOc1cc(C)cc(C)c1", "IC50": 3300},
      {"compound": "COc1cc(-c2nc3sc4cc(C)ccc4c3c(=O)[nH]2)ccc1OCC(=O)O", "IC50": 4},
      {"compound": "CCOc1cc(/C=C2\\NC(=S)NC2=O)ccc1OCCCOc1cc(C)cc(C)c1", "IC50": 250}
    ]},
    {"target": "T1, Insulin receptor (Homo sapiens, UniProt P06213)", "T1 sequence (P06213 28-758 limits assumed)": "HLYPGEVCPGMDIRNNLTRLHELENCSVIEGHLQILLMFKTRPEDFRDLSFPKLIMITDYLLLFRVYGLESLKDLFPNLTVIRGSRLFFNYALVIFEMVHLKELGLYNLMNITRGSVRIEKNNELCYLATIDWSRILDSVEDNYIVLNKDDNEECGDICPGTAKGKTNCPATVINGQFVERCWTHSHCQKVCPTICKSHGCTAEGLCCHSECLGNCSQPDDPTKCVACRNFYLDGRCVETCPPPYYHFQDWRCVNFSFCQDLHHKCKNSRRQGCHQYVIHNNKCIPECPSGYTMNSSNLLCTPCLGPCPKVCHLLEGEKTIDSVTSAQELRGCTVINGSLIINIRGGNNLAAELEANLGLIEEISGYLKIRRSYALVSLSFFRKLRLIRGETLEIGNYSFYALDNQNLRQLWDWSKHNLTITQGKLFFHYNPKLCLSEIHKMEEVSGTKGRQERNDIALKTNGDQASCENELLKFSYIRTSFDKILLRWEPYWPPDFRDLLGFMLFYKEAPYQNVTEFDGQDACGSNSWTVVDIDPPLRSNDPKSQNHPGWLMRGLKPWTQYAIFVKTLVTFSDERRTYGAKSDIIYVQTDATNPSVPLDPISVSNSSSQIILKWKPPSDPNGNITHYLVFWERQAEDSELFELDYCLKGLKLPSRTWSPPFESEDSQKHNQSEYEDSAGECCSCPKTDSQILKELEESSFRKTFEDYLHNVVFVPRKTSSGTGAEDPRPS", "T1 sequence (P06213 763-1382 limits assumed)": "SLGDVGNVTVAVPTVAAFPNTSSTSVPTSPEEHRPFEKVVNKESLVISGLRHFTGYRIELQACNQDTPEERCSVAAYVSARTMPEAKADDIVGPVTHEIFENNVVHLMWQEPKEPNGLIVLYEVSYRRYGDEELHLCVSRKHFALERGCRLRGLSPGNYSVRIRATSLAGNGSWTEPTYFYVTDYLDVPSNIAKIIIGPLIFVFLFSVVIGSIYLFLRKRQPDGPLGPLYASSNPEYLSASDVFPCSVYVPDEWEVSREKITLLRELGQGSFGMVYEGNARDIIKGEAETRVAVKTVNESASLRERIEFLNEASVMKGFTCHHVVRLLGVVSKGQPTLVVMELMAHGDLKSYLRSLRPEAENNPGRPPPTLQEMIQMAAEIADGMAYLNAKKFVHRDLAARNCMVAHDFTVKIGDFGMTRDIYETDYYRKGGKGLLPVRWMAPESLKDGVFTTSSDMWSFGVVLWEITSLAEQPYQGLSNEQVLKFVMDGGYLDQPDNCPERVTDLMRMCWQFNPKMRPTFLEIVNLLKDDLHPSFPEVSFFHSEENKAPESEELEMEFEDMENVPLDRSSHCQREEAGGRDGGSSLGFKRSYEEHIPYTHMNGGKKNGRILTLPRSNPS", "conditions": "not given", "units": {"IC50": "µM"}, "values": [
      {"compound": "COc1cc(/C=C2\\SC(=N)NC2=O)ccc1OCCCOc1cc(C)cc(C)c1", "IC50": 47}
    ]},
    {"target": "Proto-oncogene tyrosine-protein kinase Src (Homo sapiens, UniProt P12931)", "sequence (P12931 2-536 limits assumed)": "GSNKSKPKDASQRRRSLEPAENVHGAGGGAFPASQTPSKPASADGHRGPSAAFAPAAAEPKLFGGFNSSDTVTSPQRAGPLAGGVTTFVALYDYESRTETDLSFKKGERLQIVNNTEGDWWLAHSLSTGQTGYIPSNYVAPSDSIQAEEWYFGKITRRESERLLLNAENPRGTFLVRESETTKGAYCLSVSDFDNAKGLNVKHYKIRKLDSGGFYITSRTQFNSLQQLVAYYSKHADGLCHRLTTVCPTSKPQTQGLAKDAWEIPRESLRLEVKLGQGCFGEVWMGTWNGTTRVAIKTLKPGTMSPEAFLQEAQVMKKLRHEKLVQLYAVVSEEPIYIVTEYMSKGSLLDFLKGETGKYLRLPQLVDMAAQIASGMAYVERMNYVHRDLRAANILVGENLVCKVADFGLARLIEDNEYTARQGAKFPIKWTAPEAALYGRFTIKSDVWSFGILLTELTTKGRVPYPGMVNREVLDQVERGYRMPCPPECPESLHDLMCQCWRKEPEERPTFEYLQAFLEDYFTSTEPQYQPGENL", "assay": "Inhibition of SRC", "conditions": "not given", "units": {"IC50": "µM"}, "values": [
      {"compound": "COc1cc(/C=C2\\SC(=N)NC2=O)ccc1OCCCOc1cc(C)cc(C)c1", "IC50": 10}
    ]},
    {"target": "Epidermal growth factor receptor (Homo sapiens, UniProt P00533)", "sequence (P00533 whole entry)": "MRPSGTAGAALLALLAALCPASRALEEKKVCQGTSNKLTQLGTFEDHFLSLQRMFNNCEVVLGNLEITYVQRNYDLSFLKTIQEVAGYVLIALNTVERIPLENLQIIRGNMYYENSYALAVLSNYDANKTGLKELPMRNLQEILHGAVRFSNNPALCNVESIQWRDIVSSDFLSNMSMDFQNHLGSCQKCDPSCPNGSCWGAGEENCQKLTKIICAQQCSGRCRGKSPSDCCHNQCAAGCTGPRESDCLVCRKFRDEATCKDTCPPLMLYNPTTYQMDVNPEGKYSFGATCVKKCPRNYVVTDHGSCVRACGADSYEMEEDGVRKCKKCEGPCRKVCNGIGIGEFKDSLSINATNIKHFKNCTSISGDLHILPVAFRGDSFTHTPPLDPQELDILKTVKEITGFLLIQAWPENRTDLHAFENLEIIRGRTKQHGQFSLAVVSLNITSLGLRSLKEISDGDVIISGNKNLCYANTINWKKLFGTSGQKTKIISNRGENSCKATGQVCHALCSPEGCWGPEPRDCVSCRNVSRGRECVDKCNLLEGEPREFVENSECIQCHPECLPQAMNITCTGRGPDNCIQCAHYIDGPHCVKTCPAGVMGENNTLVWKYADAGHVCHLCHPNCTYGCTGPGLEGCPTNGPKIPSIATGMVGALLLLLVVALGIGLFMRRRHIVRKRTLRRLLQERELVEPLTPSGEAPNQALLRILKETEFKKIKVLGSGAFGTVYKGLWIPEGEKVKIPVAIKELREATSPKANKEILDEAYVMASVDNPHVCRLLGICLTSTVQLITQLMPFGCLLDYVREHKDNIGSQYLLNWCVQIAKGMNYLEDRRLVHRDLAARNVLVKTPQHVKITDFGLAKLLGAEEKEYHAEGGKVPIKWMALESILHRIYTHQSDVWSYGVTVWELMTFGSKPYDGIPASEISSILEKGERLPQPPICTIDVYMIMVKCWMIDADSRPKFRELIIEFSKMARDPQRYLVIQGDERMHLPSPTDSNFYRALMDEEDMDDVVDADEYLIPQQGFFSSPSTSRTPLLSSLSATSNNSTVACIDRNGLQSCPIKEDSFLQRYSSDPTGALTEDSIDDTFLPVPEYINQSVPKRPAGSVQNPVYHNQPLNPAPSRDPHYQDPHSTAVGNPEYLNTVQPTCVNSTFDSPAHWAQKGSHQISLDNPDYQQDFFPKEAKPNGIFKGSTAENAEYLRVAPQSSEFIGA", "assay": "Inhibition of EGFR", "conditions": "not given", "procedure,_shortened": "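Commercially sourced EGFR enzyme was tested in an AlphaScreen format. Kinase, biotinylated peptide, ATP and inhibitor were combined across 10 wells, typically 0.01 µM to 250 µM inhibitor. Phosphorylation ran for 30 min and was stopped with EDTA. Phosphopeptide was detected with anti-phosphotyrosine acceptor beads and streptavidin donor beads.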", "units": {"IC50": "µM"}, "values": [
      {"compound": "COc1cc(/C=C2\\SC(=N)NC2=O)ccc1OCCCOc1cc(C)cc(C)c1", "IC50": 56},
      {"compound": "COc1cc(-c2nc(=O)c3c([nH]2)sc2ccc(C)cc23)ccc1OCC(=O)O", "IC50": 2.4}
    ]},
    {"target": "T1, Insulin receptor", "conditions": "not given", "remark": "another data set of the same source", "values": [
      {"compound": "COc1cc(-c2nc(=O)c3c([nH]2)sc2ccc(C)cc23)ccc1OCC(=O)O", "IC50": "Not Active"}
    ]}
  ]
}
